These results are taken from article PMC2841442 (Journal of Medicinal Chemistry, 2010).

In series [1] the target is T1, NRP1 (PAE/NRP1 cells) (Homo sapiens, UniProt O14786). Particulars: read-out: IC50, 125I-VEGF-A binding to PAE/NRP1 and tumor cells; cited from earlier work.
The test system of another series is HUVECs. Briefly: VEGF-induced HUVEC migration. The conditions noted are these: 100 μM; VEGF 25 ng/mL; 4 h. It is filed as cell-based, human. Put shortly: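 HUVECs were pretreated 30 min with test compound or DMSO, then 1.5 × 10^5 cells in EBM/0.1% BSA were loaded into collagen I-coated transwell inserts (8 μm pores). Bottom wells held VEGF at 25 ng/mL, or medium control. Plates ran 4 h at 37 °C. Migrated underside cells were stained and counted in four fields at ×100. Three independent experiments in duplicate, mean ± SEM.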

A further series concerns A549 cells. Briefly: A549 cell viability. The series is classed as cell-based, human. In a few lines:
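A549 cells kept in RPMI 1640 with L-glutamine, seeded at 4 × 10^3 cells/well in serum-free medium with graded 5-FU or paclitaxel, with or without test compound at 100 μM. After 44 h, XTT was added for a further 4 h (48 h total). Formazan was read at 490 nm against 595 nm reference. Three independent experiments in triplicate, mean ± SEM.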

Series [2] has as its target T1, NRP1 (PAE/NRP1 cells). Briefly: Inhibition of 125I-VEGF-A165 binding to PAE/NRP1 cells. Particulars: 100 μM compound; 0.1 nM 125I-VEGF-A165; mean ± SEM, three experiments. Put shortly:
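Porcine aortic endothelial cells stably expressing NRP1 (Ham's F12, 10% FBS, hygromycin B) were grown to confluence. They received test compound (0.1−100 μM), then 0.1 nM 125I-VEGF-A165 (1200−1800 Ci/mmol). Nonspecific binding was taken with 100-fold excess unlabeled VEGF. IC50 was fitted from competition curves for compounds giving >70% inhibition at 100 μM. Three independent experiments in triplicate, mean ± SEM.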

T1 sequence (O14786 22-923): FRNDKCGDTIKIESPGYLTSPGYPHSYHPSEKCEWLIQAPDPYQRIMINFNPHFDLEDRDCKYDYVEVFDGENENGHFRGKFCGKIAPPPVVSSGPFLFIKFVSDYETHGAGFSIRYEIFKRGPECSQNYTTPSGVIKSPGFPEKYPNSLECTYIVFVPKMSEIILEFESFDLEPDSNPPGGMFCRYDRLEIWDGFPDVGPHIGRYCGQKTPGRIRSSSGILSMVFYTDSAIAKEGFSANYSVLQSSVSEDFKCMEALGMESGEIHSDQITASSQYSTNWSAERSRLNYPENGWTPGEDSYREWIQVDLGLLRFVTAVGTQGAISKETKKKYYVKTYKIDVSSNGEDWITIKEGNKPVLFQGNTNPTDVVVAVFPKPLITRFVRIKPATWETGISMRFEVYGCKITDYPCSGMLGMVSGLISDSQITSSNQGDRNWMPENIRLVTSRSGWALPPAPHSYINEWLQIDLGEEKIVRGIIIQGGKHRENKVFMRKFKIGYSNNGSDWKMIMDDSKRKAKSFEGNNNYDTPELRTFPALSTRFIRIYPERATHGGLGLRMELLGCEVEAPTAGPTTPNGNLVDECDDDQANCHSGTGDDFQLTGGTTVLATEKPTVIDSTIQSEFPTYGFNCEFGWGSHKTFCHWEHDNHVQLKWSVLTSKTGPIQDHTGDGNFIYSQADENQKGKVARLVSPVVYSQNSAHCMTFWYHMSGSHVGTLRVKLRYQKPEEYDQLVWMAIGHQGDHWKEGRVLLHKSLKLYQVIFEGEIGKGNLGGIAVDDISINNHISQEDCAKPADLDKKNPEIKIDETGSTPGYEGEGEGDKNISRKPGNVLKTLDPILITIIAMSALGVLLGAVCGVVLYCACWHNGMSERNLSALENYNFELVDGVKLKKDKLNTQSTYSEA

For “1: bicyclic peptide corresponding to the C-terminal 28 amino acids of VEGF-A165 [Compound 1]”, the IC50 in the series with NRP1 (PAE/NRP1 cells) [1] was 2000 to 3000 nM.
As for `N=C(N)NCCC[C@H](NC(=O)c1sccc1NS(=O)(=O)c1cccc2nsnc12)C(=O)O` [Compound 2, (S)-2-(3-(Benzo[c][1,2,5]thiadiazole-4-sulfonamido)thiophene-2-carboxamido)-5-guanidinopentanoic Acid], the “VEGF-A induced migration of HUVECs” value in the series on HUVECs is “significantly reduced”. For the same molecule, in the series on A549 cells (48 h incubation), the A549 cell viability entry is listed as “significant reduction”. In addition, in the series with A549 cells (A549 cells, 100 μM 2), the “enhancement of the cytotoxic effect of 5-fluorouracil” value is recorded as ~10 fold and the “enhancement of the cytotoxic effect of paclitaxel” value is “approximately 4 fold”.
H-KPAK-OH [Compound 23]: the “inhibition of 125I-VEGF binding to PAE/NRP1 cells at 100 μM” value at NRP1 (PAE/NRP1 cells) [2] was determined as 22 ± 1.2%.
The same measure, in the same setting: the result for H-KPAQ-OH [Compound 24] reads 19 ± 7.6%.
On the same count and under the same terms, the result for H-KPAr-OH [Compound 22] reads 22 ± 9.5%.
Still for that read-out and setting: the result for H-KPaR-OH [Compound 19] reads 36 ± 5.1%.
As to H-kPAR-OH [Compound 18], at NRP1 (PAE/NRP1 cells) [2], the “inhibition of 125I-VEGF binding to PAE/NRP1 cells at 100 μM” value is given as 51 ± 7.9%.
